Measured values: ChEMBL document CHEMBL1166015, “Design, synthesis, and docking of highly hypolipidemic agents: Schizosaccharomyces pombe as a new model for evaluating alpha-asarone-based HMG-CoA reductase inhibitors” (Bioorg Med Chem, 2010)
pIC50: −log10 of the molar value.

What follows are compounds tested on Mus musculus (assay: Hypolipidemic activity in high cholesterol diet fed ICR mouse assessed as reduction of LDL cholesterol level at 50 mg/kg/day, po after 12 hrs of last cholesterol challenge relative to control). Conditions: not given.
Set-up: scale not given: the % may be the effect or the level left

SMILES	Activity [%]
CCCc1cc(OC)c(OCC(=O)O)cc1[N+](=O)[O-]	-41.1
CCCc1cc(OC)c(OCC(=O)OC)cc1O	-28.88
CCCc1cc(OC)c(OCC(=O)OC)cc1[N+](=O)[O-]	-21.13

These compounds were tested on Mus musculus (assay: Hypolipidemic activity in high cholesterol diet fed ICR mouse assessed as reduction of triglyceride level at 50 mg/kg/day, po after 12 hrs of last cholesterol challenge relative to control). Conditions: not given.
Set-up: scale not given: the % may be the effect or the level left

SMILES	Activity [%]
CCCc1cc(OC)c(OCC(=O)O)cc1[N+](=O)[O-]	-49.21
CCCc1cc(OC)c(OCC(=O)OC)cc1O	-68.42
CCCc1cc(OC)c(OCC(=O)OC)cc1[N+](=O)[O-]	-41.98

The compounds below were run on Mus musculus (assay: Hypolipidemic activity in high cholesterol diet fed ICR mouse assessed as reduction of HDL cholesterol level at 100 mg/kg/day, po after 12 hrs of last cholesterol challenge relative to control). Conditions: not given.
Set-up: scale not given: the % may be the effect or the level left

SMILES	Activity [%]
CCCc1cc(OC)c(OCC(=O)O)cc1[N+](=O)[O-]	-55.62
CCCc1cc(OC)c(OCC(=O)OC)cc1O	-13.45
CCCc1cc(OC)c(OCC(=O)OC)cc1[N+](=O)[O-]	-11.43

These compounds were tested on Mus musculus (assay: Hypolipidemic activity in high cholesterol diet fed ICR mouse assessed as reduction of HDL cholesterol level at 50 mg/kg/day, po after 12 hrs of last cholesterol challenge relative to control). Conditions: not given.
Set-up: scale not given: the % may be the effect or the level left

SMILES	Activity [%]
CCCc1cc(OC)c(OCC(=O)O)cc1[N+](=O)[O-]	-79.36
CCCc1cc(OC)c(OCC(=O)OC)cc1O	-18.89
CCCc1cc(OC)c(OCC(=O)OC)cc1[N+](=O)[O-]	-11.36

What follows are compounds tested on Mus musculus (assay: Hypolipidemic activity in high cholesterol diet fed ICR mouse assessed as reduction of total cholesterol level at 50 mg/kg, ip after 12 hrs of last cholesterol challenge relative to control). Conditions: route intraperitoneal.
Type: functional
Set-up: scale not given: the % may be the effect or the level left
In short: (§1)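 Male ICR mice (24–27 g), six per group, were fed a high-cholesterol diet ad libitum for 6 days (1.0% cholesterol, 0.5% sodium cholate, 5% butter, 30% sucrose, 10% casein, 53.5% chow). Basal-diet mice served as controls. Dosing was 5 mL/kg and solutions were made fresh. Mice were fasted 12 h before sacrifice and bled periorbitally. Serum TC, HDL-C and TG were read on an analyzer, with LDL-C by Friedewald.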

SMILES	Activity [%]
CCCc1cc(OC)c(OCC(=O)O)cc1[N+](=O)[O-]	-47.12
CCCc1cc(OC)c(OCC(=O)OC)cc1O	-53.34
CCCc1cc(OC)c(OCC(=O)OC)cc1[N+](=O)[O-]	-48.64

Each compound was assayed on Mus musculus (assay: Hypolipidemic activity in ICR mouse assessed as decrease in Tyloxapol-induced triglyceride level at 50 mg/kg, ip administered 1 hr before Tyloxapol challenge and 22, 48 hrs after Tyloxapol challenge measured after 22 hrs relative to control). Conditions: route intraperitoneal.
Type: functional
Set-up: scale not given: the % may be the effect or the level left
In short: (§2)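 Male ICR mice (24–27 g), groups of six. Hyperlipidemia induced by ip Tyloxapol (Triton WR 1339) 400 mg/kg in water. Drug given at 5 mL/kg 1 h before and 22 and 48 h after injection; vehicle controls. Blood drawn 22 h post-injection by periorbital bleeding. Serum total cholesterol, HDL-C and triglycerides measured on an automatic analyzer; LDL-C by the Friedewald equation. Values are % of the Tyloxapol group, mean ± SE.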

SMILES	Activity [%]
CCCc1cc(OC)c(OCC(=O)O)cc1[N+](=O)[O-]	-10.09
CCCc1cc(OC)c(OCC(=O)OC)cc1O	-38.63
CCCc1cc(OC)c(OCC(=O)OC)cc1[N+](=O)[O-]	-11.99

Each compound was assayed on Mus musculus (assay: Hypolipidemic activity in high cholesterol diet fed ICR mouse assessed as reduction of total cholesterol level at 100 mg/kg/day, ip after 12 hrs of last cholesterol challenge relative to control). Conditions: route intraperitoneal.
Type: functional
Set-up: scale not given: the % may be the effect or the level left
In short: as §1

SMILES	Activity [%]
CCCc1cc(OC)c(OCC(=O)O)cc1[N+](=O)[O-]	-50.22
CCCc1cc(OC)c(OCC(=O)OC)cc1O	-74.14
CCCc1cc(OC)c(OCC(=O)OC)cc1[N+](=O)[O-]	-39.51

What follows are compounds tested against T1, 3-hydroxy-3-methylglutaryl-coenzyme A reductase (Schizosaccharomyces pombe 972h-, UniProt Q10283) (assay: Inhibition of Schizosaccharomyces pombe HMG-CoA reductase by spectrophotometry). Conditions: read-out: IC50.
T1 sequence (Q10283 whole entry): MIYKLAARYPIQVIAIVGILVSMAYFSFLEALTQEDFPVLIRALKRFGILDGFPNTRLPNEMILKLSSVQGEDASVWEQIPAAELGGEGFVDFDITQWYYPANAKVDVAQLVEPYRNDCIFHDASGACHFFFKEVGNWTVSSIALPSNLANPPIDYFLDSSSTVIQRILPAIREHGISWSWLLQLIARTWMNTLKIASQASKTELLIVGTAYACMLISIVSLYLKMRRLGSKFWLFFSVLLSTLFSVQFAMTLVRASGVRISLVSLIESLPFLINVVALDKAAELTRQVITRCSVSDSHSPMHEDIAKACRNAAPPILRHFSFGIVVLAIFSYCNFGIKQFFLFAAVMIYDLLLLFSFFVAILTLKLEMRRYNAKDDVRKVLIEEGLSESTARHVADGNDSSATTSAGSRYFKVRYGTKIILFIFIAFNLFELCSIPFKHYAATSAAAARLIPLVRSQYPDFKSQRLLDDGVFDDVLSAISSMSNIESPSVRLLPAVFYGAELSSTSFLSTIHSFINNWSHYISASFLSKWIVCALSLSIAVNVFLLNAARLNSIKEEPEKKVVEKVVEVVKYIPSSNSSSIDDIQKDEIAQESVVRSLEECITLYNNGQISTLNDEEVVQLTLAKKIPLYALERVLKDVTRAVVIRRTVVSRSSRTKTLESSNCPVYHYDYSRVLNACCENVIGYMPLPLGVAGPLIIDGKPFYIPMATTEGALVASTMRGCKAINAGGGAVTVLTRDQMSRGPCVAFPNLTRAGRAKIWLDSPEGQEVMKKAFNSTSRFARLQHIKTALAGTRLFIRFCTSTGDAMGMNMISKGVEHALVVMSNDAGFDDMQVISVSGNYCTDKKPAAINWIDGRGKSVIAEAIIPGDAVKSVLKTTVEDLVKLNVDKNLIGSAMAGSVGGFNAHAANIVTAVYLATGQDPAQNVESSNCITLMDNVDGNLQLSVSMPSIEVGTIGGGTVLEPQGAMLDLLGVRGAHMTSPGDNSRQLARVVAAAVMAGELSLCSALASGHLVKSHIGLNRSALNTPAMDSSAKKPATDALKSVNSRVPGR
In short: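 Membrane HMGR partially purified from S. pombe 972 h (YPD, 28 °C, 48 h) via centrifugation, Triton X-100 solubilization, 65 °C heat step, ammonium sulfate and calcium phosphate gel. Enzyme activated 37 °C 30 min, pre-incubated with compound (DMSO stocks 1–5 mM) 30 min at 37 °C. Assay: 200 µg enzyme, 0.13 mM HMG-CoA, 50 mM Tris-HCl pH 7.5; started with 0.13 mM NADPH; A340 decrease over 2 min; triplicate; IC50 derived.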

pIC50	SMILES
3.87	CCCc1cc(OC)c(OCC(=O)O)cc1[N+](=O)[O-]
4.18	CCCc1cc(OC)c(OCC(=O)OC)cc1O

The compounds below were run on Mus musculus (assay: Hypolipidemic activity in ICR mouse assessed as decrease in Tyloxapol-induced triglyceride level at 100 mg/kg, ip administered 1 hr before Tyloxapol challenge and 22, 48 hrs after Tyloxapol challenge measured after 22 hrs relative to control). Conditions: route intraperitoneal.
Type: functional
Set-up: scale not given: the % may be the effect or the level left
In short: as §2

SMILES	Activity [%]
CCCc1cc(OC)c(OCC(=O)O)cc1[N+](=O)[O-]	-25.11
CCCc1cc(OC)c(OCC(=O)OC)cc1O	-47.07
CCCc1cc(OC)c(OCC(=O)OC)cc1[N+](=O)[O-]	-19.91

What follows are compounds tested on Mus musculus (assay: Hypolipidemic activity in ICR mouse assessed as decrease in Tyloxapol-induced HDL-cholesterol level at 100 mg/kg, ip administered 1 hr before Tyloxapol challenge and 22, 48 hrs after Tyloxapol challenge measured after 22 hrs relative to control). Conditions: route intraperitoneal.
Type: functional
Set-up: scale not given: the % may be the effect or the level left
In short: as §2

SMILES	Activity [%]
CCCc1cc(OC)c(OCC(=O)O)cc1[N+](=O)[O-]	-20.86
CCCc1cc(OC)c(OCC(=O)OC)cc1O	-25.03
CCCc1cc(OC)c(OCC(=O)OC)cc1[N+](=O)[O-]	-25.81

The compounds below were run on Mus musculus (assay: Hypolipidemic activity in high cholesterol diet fed ICR mouse assessed as reduction of LDL cholesterol level at 100 mg/kg/day, po after 12 hrs of last cholesterol challenge relative to control). Conditions: not given.
Set-up: scale not given: the % may be the effect or the level left

SMILES	Activity [%]
CCCc1cc(OC)c(OCC(=O)O)cc1[N+](=O)[O-]	-28.88
CCCc1cc(OC)c(OCC(=O)OC)cc1O	-41.81
CCCc1cc(OC)c(OCC(=O)OC)cc1[N+](=O)[O-]	-16.76

What follows are compounds tested on Mus musculus (assay: Hypolipidemic activity in ICR mouse assessed as decrease in Tyloxapol-induced HDL-cholesterol level at 50 mg/kg, ip administered 1 hr before Tyloxapol challenge and 22, 48 hrs after Tyloxapol challenge measured after 22 hrs relative to control). Conditions: route oral, in the assay text read “po administered” for “ip administered”.
Type: functional
Set-up: scale not given: the % may be the effect or the level left
In short: as §2

SMILES	Activity [%]
CCCc1cc(OC)c(OCC(=O)O)cc1[N+](=O)[O-]	-21.86
CCCc1cc(OC)c(OCC(=O)OC)cc1O	-29.15
CCCc1cc(OC)c(OCC(=O)OC)cc1[N+](=O)[O-]	-23.15

These compounds were tested on Mus musculus (assay: Hypolipidemic activity in ICR mouse assessed as decrease in Tyloxapol-induced LDL-cholesterol level at 50 mg/kg, ip administered 1 hr before Tyloxapol challenge and 22, 48 hrs after Tyloxapol challenge measured after 22 hrs relative to control). Conditions: route oral, in the assay text read “po administered” for “ip administered”.
Type: functional
Set-up: scale not given: the % may be the effect or the level left
In short: as §2

SMILES	Activity [%]
CCCc1cc(OC)c(OCC(=O)O)cc1[N+](=O)[O-]	-40.34
CCCc1cc(OC)c(OCC(=O)OC)cc1O	-28.94
CCCc1cc(OC)c(OCC(=O)OC)cc1[N+](=O)[O-]	-45.69

Each compound was assayed on Mus musculus (assay: Hypolipidemic activity in ICR mouse assessed as decrease in Tyloxapol-induced total cholesterol level at 100 mg/kg, ip administered 1 hr before Tyloxapol challenge and 22, 48 hrs after Tyloxapol challenge measured after 22 hrs relative to control). Conditions: route oral, in the assay text read “po administered” for “ip administered”.
Type: functional
Set-up: scale not given: the % may be the effect or the level left
In short: as §2

SMILES	Activity [%]
CCCc1cc(OC)c(OCC(=O)O)cc1[N+](=O)[O-]	-59.67
CCCc1cc(OC)c(OCC(=O)OC)cc1O	-68.42
CCCc1cc(OC)c(OCC(=O)OC)cc1[N+](=O)[O-]	-60.1

What follows are compounds tested on Mus musculus (assay: Hypolipidemic activity in high cholesterol diet fed ICR mouse assessed as reduction of triglyceride level at 100 mg/kg/day, po after 12 hrs of last cholesterol challenge relative to control). Conditions: not given.
Set-up: scale not given: the % may be the effect or the level left

SMILES	Activity [%]
CCCc1cc(OC)c(OCC(=O)O)cc1[N+](=O)[O-]	-47.72
CCCc1cc(OC)c(OCC(=O)OC)cc1O	-55.91
CCCc1cc(OC)c(OCC(=O)OC)cc1[N+](=O)[O-]	-28.78

These compounds were tested on Mus musculus (assay: Hypolipidemic activity in ICR mouse assessed as decrease in Tyloxapol-induced total cholesterol level at 50 mg/kg, ip administered 1 hr before Tyloxapol challenge and 22, 48 hrs after Tyloxapol challenge measured after 22 hrs relative to control). Conditions: route oral, in the assay text read “po administered” for “ip administered”.
Type: functional
Set-up: scale not given: the % may be the effect or the level left
In short: as §2

SMILES	Activity [%]
CCCc1cc(OC)c(OCC(=O)O)cc1[N+](=O)[O-]	-51.59
CCCc1cc(OC)c(OCC(=O)OC)cc1O	-68.32
CCCc1cc(OC)c(OCC(=O)OC)cc1[N+](=O)[O-]	-68.64

What follows are compounds tested on Mus musculus (assay: Hypolipidemic activity in ICR mouse assessed as decrease in Tyloxapol-induced LDL-cholesterol level at 100 mg/kg, ip administered 1 hr before Tyloxapol challenge and 22, 48 hrs after Tyloxapol challenge measured after 22 hrs relative to control). Conditions: route oral, in the assay text read “po administered” for “ip administered”.
Type: functional
Set-up: scale not given: the % may be the effect or the level left
In short: as §2

SMILES	Activity [%]
CCCc1cc(OC)c(OCC(=O)O)cc1[N+](=O)[O-]	-44.61
CCCc1cc(OC)c(OCC(=O)OC)cc1O	-23.15
CCCc1cc(OC)c(OCC(=O)OC)cc1[N+](=O)[O-]	-33.33
